assay: Cytotoxicity against rat RBL2H3 cells by MTT assay; format: cell-based; design: concentration or dose not given beside the values; conditions: rbl-2h3
Summary of the method: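 RBL2H3 cells (α-MEM) or PC12 cells (D-MEM), both with 10% FBS, treated at a single dose in 0.1% DMSO; 0.1% DMSO control; 37 °C, 5% CO2. MTT (5 mg/mL) added 4 h before the end, then SDS/DMF lysis buffer (pH 7.2) for 6 h; absorbance read at 570 nm. Cytotoxicity % calculated from background-corrected OD versus control.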

| SMILES | Activity [%] |
| --- | --- |
| COC(=O)C(CC(C)C)NC(=O)[C@]12CC[C@@H](C)[C@H](C)[C@H]1C1=CC[C@@H]3[C@@]4(C)CCC(=O)C(C)(C)[C@@H]4CC[C@@]3(C)[C@]1(C)CC2 (stereo partly drawn) | 2.6 |
| COC(=O)C(Cc1ccccc1)NC(=O)[C@]12CC[C@@H](C)[C@H](C)[C@H]1C1=CC[C@@H]3[C@@]4(C)Cc5cncnc5C(C)(C)[C@@H]4CC[C@@]3(C)[C@]1(C)CC2 (stereo partly drawn) | 2.6 |
| C[C@H]1[C@H](C)CC[C@]2(C(=O)O)CC[C@]3(C)C(=CC[C@@H]4[C@@]5(C)C=C(C#N)C(=O)C(C)(C)[C@@H]5CC[C@]43C)[C@H]12 | 4.3 |
| CC(=O)O[C@H]1CC[C@]2(C)[C@H]3CC=C4[C@@H]5[C@@H](C)[C@H](C)CC[C@]5(C(=O)O)CC[C@@]4(C)[C@]3(C)CC[C@H]2C1(C)C [O-ACETYLURSOLIC ACID] | 4.1 |
| COC(=O)C(Cc1ccccc1)NC(=O)[C@]12CC[C@@H](C)[C@H](C)[C@H]1C1=CC[C@@H]3[C@@]4(C)Cc5c([nH]c6ccc(Cl)cc56)C(C)(C)[C@@H]4CC[C@@]3(C)[C@]1(C)CC2 (stereo partly drawn) | 1.6 |
| C[C@H]1[C@H](C)CC[C@]2(C(=O)O)CC[C@]3(C)C(=CC[C@@H]4[C@@]5(C)Cc6cnoc6C(C)(C)[C@@H]5CC[C@]43C)[C@H]12 | 2.1 |
| C[C@H]1[C@H](C)CC[C@]2(C(=O)NC3CCN(Cc4ccccc4)CC3)CC[C@]3(C)C(=CC[C@@H]4[C@@]5(C)Cc6nc7ccccc7nc6C(C)(C)[C@@H]5CC[C@]43C)[C@H]12 | 51.1 |
| CCOC(=O)CNC(=O)[C@]12CC[C@@H](C)[C@H](C)[C@H]1C1=CC[C@@H]3[C@@]4(C)Cc5cnn(-c6ccccc6)c5C(C)(C)[C@@H]4CC[C@@]3(C)[C@]1(C)CC2 | 1.2 |
| COC(=O)C(Cc1ccccc1)NC(=O)[C@]12CC[C@@H](C)[C@H](C)[C@H]1C1=CC[C@@H]3[C@@]4(C)Cc5c([nH]c6ccc(Br)cc56)C(C)(C)[C@@H]4CC[C@@]3(C)[C@]1(C)CC2 (stereo partly drawn) | 16 |
| COC(=O)C(Cc1ccccc1)NC(=O)[C@]12CC[C@@H](C)[C@H](C)[C@H]1C1=CC[C@@H]3[C@@]4(C)Cc5nc6cc(Cl)c(Cl)cc6nc5C(C)(C)[C@@H]4CC[C@@]3(C)[C@]1(C)CC2 (stereo partly drawn) | 7.7 |
| C[C@H]1[C@H](C)CC[C@]2(C(=O)O)CC[C@]3(C)C(=CC[C@@H]4[C@@]5(C)Cc6cncnc6C(C)(C)[C@@H]5CC[C@]43C)[C@H]12 | 4.3 |
| C[C@H]1[C@H](C)CC[C@]2(C(=O)O)CC[C@]3(C)C(=CC[C@@H]4[C@@]5(C)CC[C@H](O)C(C)(C)[C@@H]5CC[C@]43C)[C@H]12 [URSOLIC ACID] | 10 |
| COC(=O)C(Cc1ccccc1)NC(=O)[C@]12CC[C@@H](C)[C@H](C)[C@H]1C1=CC[C@@H]3[C@@]4(C)Cc5cn[nH]c5C(C)(C)[C@@H]4CC[C@@]3(C)[C@]1(C)CC2 (stereo partly drawn) | 1.9 |
| C[C@H]1[C@H](C)CC[C@]2(C(=O)O)CC[C@]3(C)C(=CC[C@@H]4[C@@]5(C)Cc6cnn(-c7ccc(F)cc7)c6C(C)(C)[C@@H]5CC[C@]43C)[C@H]12 | 1.5 |
| CCOC(=O)CNC(=O)[C@]12CC[C@@H](C)[C@H](C)[C@H]1C1=CC[C@@H]3[C@@]4(C)Cc5cncnc5C(C)(C)[C@@H]4CC[C@@]3(C)[C@]1(C)CC2 | 1.9 |
| CCOC(=O)CNC(=O)[C@]12CC[C@@H](C)[C@H](C)[C@H]1C1=CC[C@@H]3[C@@]4(C)Cc5cnoc5C(C)(C)[C@@H]4CC[C@@]3(C)[C@]1(C)CC2 | 11.1 |
| C[C@H]1[C@H](C)CC[C@]2(C(=O)O)CC[C@]3(C)C(=CC[C@@H]4[C@@]5(C)Cc6cn[nH]c6C(C)(C)[C@@H]5CC[C@]43C)[C@H]12 | 0.1 |
| COC(=O)C(CC(C)C)NC(=O)[C@]12CC[C@@H](C)[C@H](C)[C@H]1C1=CC[C@@H]3[C@@]4(C)Cc5cnn(-c6ccccc6)c5C(C)(C)[C@@H]4CC[C@@]3(C)[C@]1(C)CC2 (stereo partly drawn) | 1.8 |
